Test results taken from ChEMBL document CHEMBL1126882, “Orally active central dopamine and serotonin receptor ligands: 5-, 6-, 7-, and 8-[[trifluoromethyl)sulfonyl]oxy]-2-(di-n-propylamino)tetralins and the formation of active metabolites in vivo” (J Med Chem, 1993).
Active and inactive are the calls of the source. The calls are words filed in the database; no cut-off is given here.

Legend:
Rattus norvegicus [1] = test: Effective dose for half-maximal decrease in the accumulation of 5-hydroxytryptophan (5-HTP) in reserpinized rat brain striatal area by sc administration; Inactive; assay type: functional, organism-based
In short: (§1)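 Male Sprague-Dawley rats (200-300 g) got reserpine 5 mg/kg sc 18 h before. The test drug (saline) was given sc or po (po rats fasted 18 h), with NSD 1015, 30 min before decapitation. DOPA and 5-HTP in limbic, striatal and hemispheral tissue were measured by HPLC-ED. ED50 (half-maximal decrease) was taken from 4-6-dose curves, with deviation estimated graphically from SEM.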

[2] = biological target: T1, Dopamine receptor (Rattus norvegicus) (UniProt P25115+P19020+P30729+P18901+P61169); test: Effective dose for half-maximal decrease in the accumulation of DOPA in reserpinized rat brain limbic area by sc administration; assay type: functional, organism-based; in short: as §1
Rattus norvegicus [3] = test: Effective dose for half-maximal decrease in the accumulation of 5-hydroxytryptophan (5-HTP) in reserpinized rat brain hemispheral area by sc administration; Inactive; assay type: functional, organism-based; in short: as §1
D(2) dopamine receptor [4] = biological target: T2, D(2) dopamine receptor (Rattus norvegicus, UniProt P61169); test: Binding affinity against dopamine receptor D2 in rat brain tissue using [3H]spiperone; assay type: tissue-based
In short: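 Rat striatal membranes were prepared in 50 mM potassium phosphate (pH 7.4). They were incubated with 0.5 nM [3H]spiperone (3 mg original tissue) for 10 min at 37 °C. Specific binding was defined with 10 μM 6,7-ADTN. Six drug concentrations (10⁻⁴-10⁻⁹ M) were tested, in triplicate or in a single experiment.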

Rattus norvegicus [5] = test: Effective dose for half-maximal decrease in the accumulation of 5-hydroxytryptophan (5-HTP) in reserpinized rat brain limbic area by sc administration; Inactive; assay type: functional, organism-based; in short: as §1
[6] = Effective dose for half-maximal decrease in the accumulation of 5-hydroxytryptophan (5-HTP) in reserpinized rat brain hemispheral area by po administration; assay type: functional; in short: as §1
[7] = Effective dose for half-maximal decrease in the accumulation of 5-hydroxytryptophan (5-HTP) in reserpinized rat brain limbic area by po administration; assay type: functional; in short: as §1
[8] = biological target: T1, Dopamine receptor (Rattus norvegicus); test: Effective dose for half-maximal decrease in the accumulation of DOPA in reserpinized rat brain hemispheral area by sc administration; Inactive; assay type: functional, organism-based; in short: as §1
[9] = biological target: T1, Dopamine receptor (Rattus norvegicus); test: Effective dose for half-maximal decrease in the accumulation of DOPA in reserpinized rat brain limbic area by po administration; assay type: functional, organism-based; in short: as §1
[10] = biological target: T1, Dopamine receptor (Rattus norvegicus); test: Effective dose for half-maximal decrease in the accumulation of DOPA in reserpinized rat brain hemispheral area by po administration; assay type: functional, organism-based; in short: as §1
[11] = biological target: T1, Dopamine receptor (Rattus norvegicus); test: Effective dose for half-maximal decrease in the accumulation of DOPA in reserpinized rat brain striatal area by po administration; assay type: functional, organism-based; in short: as §1
[12] = Effective dose for half-maximal decrease in the accumulation of 5-hydroxytryptophan (5-HTP) in reserpinized rat brain striatal area by po administration; assay type: functional; in short: as §1
[13] = biological target: T3, 5-hydroxytryptamine receptor 1A (Rattus norvegicus, UniProt P19327); test: Binding affinity against 5-hydroxytryptamine 1A receptor in homogenated rat brain tissue, using by [3H]8-OH-DPAT as radioligand; assay type: tissue-based
T3 sequence (P19327 whole entry): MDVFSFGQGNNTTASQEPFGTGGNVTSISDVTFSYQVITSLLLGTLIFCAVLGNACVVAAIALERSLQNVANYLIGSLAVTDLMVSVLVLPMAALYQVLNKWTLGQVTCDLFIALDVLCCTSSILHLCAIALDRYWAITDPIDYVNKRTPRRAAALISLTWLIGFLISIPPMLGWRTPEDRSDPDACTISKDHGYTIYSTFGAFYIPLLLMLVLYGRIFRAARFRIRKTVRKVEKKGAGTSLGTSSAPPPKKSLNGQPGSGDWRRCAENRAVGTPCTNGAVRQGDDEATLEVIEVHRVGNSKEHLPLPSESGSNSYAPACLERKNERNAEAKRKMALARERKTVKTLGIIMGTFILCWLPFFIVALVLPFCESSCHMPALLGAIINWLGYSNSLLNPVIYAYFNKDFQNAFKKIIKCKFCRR
In short: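 Rat brain homogenate was washed and preincubated in 50 mM Tris (pH 8.0) containing NaCl, CaCl2 and MgCl2, plus 10 μM pargyline. Nonspecific binding was defined with 10 μM 5-HT. Six drug concentrations (10⁻⁴-10⁻⁹ M) were tested, triplicate or single run. IC50 came from a semilog plot with linear regression.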

[14] = biological target: T1, Dopamine receptor (Rattus norvegicus); test: Effective dose for half-maximal decrease in the accumulation of DOPA in reserpinized rat brain striatal area by sc administration; assay type: functional, organism-based; in short: as §1
Rattus norvegicus [15] = test: post-synaptic agonistic effects by increase in locomotor activity at the dose of 50 umol/kg, sc in reserpinized rat (p<0.005); assay type: functional
[16] = Effective dose for half-maximal decrease in the accumulation of 5-hydroxytryptophan (5-HTP) in reserpinized rat brain hemispheral area by sc administration; assay type: functional; in short: as §1
[17] = biological target: T1, Dopamine receptor (Rattus norvegicus); test: Effective dose for half-maximal decrease in the accumulation of DOPA in reserpinized rat brain striatal area by sc administration; partial response at the highest dose tested; assay type: functional, organism-based; in short: as §1
[18] = Effective dose for half-maximal decrease in the accumulation of 5-hydroxytryptophan (5-HTP) in reserpinized rat brain limbic area by sc administration; assay type: functional; in short: as §1
[19] = biological target: T1, Dopamine receptor (Rattus norvegicus); test: Effective dose for half-maximal decrease in the accumulation of DOPA in reserpinized rat brain hemispheral area by sc administration; partial response at the highest dose tested; assay type: functional, organism-based; in short: as §1
[20] = biological target: T1, Dopamine receptor (Rattus norvegicus); test: Effective dose for half-maximal decrease in the accumulation of DOPA in reserpinized rat brain limbic area by sc administration; partial response at the highest dose tested; assay type: functional, organism-based; in short: as §1
Rattus norvegicus [21] = species: Rattus norvegicus; test: 5-HT behavioral syndrome was determined by observing flat body posture and forepaw threading in rat.++ indicates […] intensity of behavioral effect; assay type: functional, organism-based
In short: (§2)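 Male Sprague-Dawley rats (200-300 g) given reserpine 5 mg/kg sc in the neck 18 h before testing. The test compound, in 0.9% saline, was given sc in the neck (n = 4-5). Rats were placed singly in photocell motility meters right after dosing. Counts were recorded over 30 min, alongside gross behavioural observation of 5-HT and DA signs. Statistics: ANOVA with Fischer's PLSD versus reserpine controls.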

[22] = Effective dose for half-maximal decrease in the accumulation of 5-hydroxytryptophan (5-HTP) in reserpinized rat brain striatal area by sc administration; assay type: functional; in short: as §1
Rattus norvegicus [23] = test: post-synaptic agonistic effects by increase in locomotor activity at the dose of 50 umol/kg, sc in reserpinized rat; assay type: functional
Rattus norvegicus [24] = test: Effective dose for half-maximal decrease in the accumulation of 5-hydroxytryptophan (5-HTP) in reserpinized rat brain hemispheral area by sc administration; Partial response at the highest dose tested; assay type: functional, organism-based; in short: as §1
[25] = biological target: T1, Dopamine receptor (Rattus norvegicus); test: Effective dose for half-maximal decrease in the accumulation of DOPA in reserpinized rat brain hemispheral area by sc administration; Partial response at the highest dose tested; assay type: functional, organism-based; in short: as §1
Rattus norvegicus [26] = test: Effective dose for half-maximal decrease in the accumulation of 5-hydroxytryptophan (5-HTP) in reserpinized rat brain striatal area by po administration; Partial response at the highest dose tested; assay type: functional, organism-based; in short: as §1
Rattus norvegicus [27] = species: Rattus norvegicus; test: DA agonist induced behavior was charecterised by increased locomotion, sniffing and licking.++ indicates high intensity of behavioral effect; assay type: functional, organism-based; in short: as §2
[28] = Area under curve ratio was determined (po/iv); assay type: functional
In short: (§3)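 Male Sprague-Dawley rats (300 g) with arterial catheters were dosed 24 h after surgery. Doses: 40 μmol/kg po by gavage and 5 μmol/kg iv, or 20 po and 1 iv. Po rats were fasted 18 h. Blood was sampled from 5 min to 12 h and measured by GC-MS after extraction at pH 11 against an internal standard, samples in duplicate. AUC po/iv came from n = 4 per route. Half-life was read graphically from the oral elimination phase.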

[29] = Half-lives were estimated from the elimination phase of the blood conc-time curve after oral administration; assay type: ADME, organism-based; details: whole blood; in short: as §3
Rattus norvegicus [30] = test: Effective dose for half-maximal decrease in the accumulation of 5-hydroxytryptophan (5-HTP) in reserpinized rat brain striatal area by sc administration; Partial response at the highest dose tested; assay type: functional, organism-based; in short: as §1
D(2) dopamine receptor [31] = biological target: T2, D(2) dopamine receptor; test: Binding affinity against dopamine receptor D2 in homogenated rat brain tissue, using by ([3H]N00437) as radioligand; assay type: tissue-based
In short: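 Striata from male Wistar rats were washed in Tris (pH 7.5) containing EDTA, KCl and CaCl2. Tissue (1.25 mg original) was incubated with 0.2 nM [3H]-N-0437 (final) for 90 min at 25 °C, then filtered and counted by scintillation. Nonspecific binding was defined with 1 μM 6,7-ADTN. IC50 was read from a hand-fitted sigmoid curve, in triplicate.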

T2 sequence (P61169 whole entry): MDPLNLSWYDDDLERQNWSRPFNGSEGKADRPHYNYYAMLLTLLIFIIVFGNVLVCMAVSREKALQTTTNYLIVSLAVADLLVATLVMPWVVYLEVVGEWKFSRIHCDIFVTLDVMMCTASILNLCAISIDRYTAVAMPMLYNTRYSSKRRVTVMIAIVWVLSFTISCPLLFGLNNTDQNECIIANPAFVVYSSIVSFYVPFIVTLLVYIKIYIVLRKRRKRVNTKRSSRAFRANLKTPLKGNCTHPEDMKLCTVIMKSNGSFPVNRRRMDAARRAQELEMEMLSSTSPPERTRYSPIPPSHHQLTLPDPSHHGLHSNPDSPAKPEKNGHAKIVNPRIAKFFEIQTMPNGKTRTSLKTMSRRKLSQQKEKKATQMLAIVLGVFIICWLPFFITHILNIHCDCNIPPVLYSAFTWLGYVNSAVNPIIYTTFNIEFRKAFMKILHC

## CCCN(CCC)C1CCc2c(cccc2OC)C1 (configuration not stated)
Rattus norvegicus [1]
  ED50: inactive
[2]
  ED50: 0.01 µmol/kg
Rattus norvegicus [3]
  ED50: inactive
D(2) dopamine receptor [4]
  Ki: 100 nM
Rattus norvegicus [5]
  ED50: inactive
[6]
  ED50: 0.3 µmol/kg
[7]
  ED50: 0.4 µmol/kg
[8]
  ED50: inactive
[9]
  ED50: 0.2 µmol/kg
[10]
  ED50: 0.3 µmol/kg
[11]
  ED50: 0.2 µmol/kg
[12]
  ED50: 0.5 µmol/kg
[13]
  Ki: 440 nM
[14]
  ED50: 0.02 µmol/kg

## CCCNC1CCc2cccc(OS(=O)(=O)C(F)(F)F)c2C1 (configuration not stated)
Rattus norvegicus [15]
  Counts/30: 120 min
[16]
  ED50: 1.1 µmol/kg
D(2) dopamine receptor [4]
  Ki: 1360 nM
[17]
  ED50: Weak activity
[18]
  ED50: 1.2 µmol/kg
[19]
  ED50: Weak activity
[20]
  ED50: Weak activity
[13]
  Ki: 3.8 nM
Rattus norvegicus [21]
  Behavioral syndrome: Active
[22]
  ED50: 0.8 µmol/kg

## CCCN(CCC)C1CCc2c(cccc2OS(=O)(=O)C(F)(F)F)C1 (configuration not stated)
[2]
  ED50: 0.4 µmol/kg
D(2) dopamine receptor [4]
  Ki: 64 nM
Rattus norvegicus [5]
  ED50: inactive
Rattus norvegicus [23]
  Counts/30 min: 170
[6]
  ED50: 5.4 µmol/kg
[7]
  ED50: 3 µmol/kg
[9]
  ED50: 6.2 µmol/kg
Rattus norvegicus [24]
  ED50: Weak activity
[25]
  ED50: Weak activity
Rattus norvegicus [26]
  ED50: Weak activity
[11]
  ED50: 7.9 µmol/kg
Rattus norvegicus [27]
  Behavioral observation: Active
[28]
  Ratio: 8.5
[13]
  Ki: 160 nM
[29]
  half-life: 1.5 h
Rattus norvegicus [30]
  ED50: Weak activity
D(2) dopamine receptor [31]
  Ki: 28 nM
[14]
  ED50: 0.5 µmol/kg
